ChEMBL document CHEMBL4049460, “Trisubstituted Imidazoles with a Rigidized Hinge Binding Motif Act As Single Digit nM Inhibitors of Clinically Relevant EGFR L858R/T790M and L858R/T790M/C797S Mutants: An Example of Target Hopping” (J Med Chem, 2017)
pIC50, pKd: −log10 of the molar value.

How the values were obtained:
[1] = molecular target: T1, Epidermal growth factor receptor (Homo sapiens, UniProt P00533); assay: Inhibition of recombinant human GST-tagged wild type EGFR ( 668 to 1210 residues) cytoplasmic domain expressed in baculovirus expression system preincubated for 20 mins followed by addition of [33P]-ATP measured after 2 hrs by filter-binding method; conditions: read-out: IC50
[2] = molecular target: T2, Epidermal growth factor receptor (Homo sapiens, UniProt P00533, L858R); assay: Inhibition of recombinant human GST-tagged EGFR L858R mutant cytoplasmic domain expressed in baculovirus expression system preincubated for 20 mins followed by addition of [33P]-ATP measured after 2 hrs by filter-binding method; conditions: read-out: IC50
[3] = molecular target: T3, Epidermal growth factor receptor (Homo sapiens, UniProt P00533, L858R/T790M); assay: Inhibition of recombinant human GST-tagged EGFR L858R/T790M double mutant cytoplasmic domain expressed in baculovirus expression system preincubated for 20 mins followed by addition of [33P]-ATP measured after 2 hrs by filter-binding method
[4] = Drug metabolism in human liver microsomes assessed as parent compound remaining at 100 uM after 4 hrs in presence of NADPH regenerating system by LC-MS analysis; type: ADME, microsome; conditions: read-out: Stability
[5] = molecular target: T1, Epidermal growth factor receptor; assay: Binding affinity to wild-type human EGFR (669 to 1011 residues) expressed in bacterial system incubated for 1 hr; type: ADME
Summary of the method: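 Competition binding of inhibitor against an immobilized active-site-directed ligand; Kd read out. Compound and kinase combined and equilibrated for 1 h without dilution (study arm C).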

[6] = molecular target: T1, Epidermal growth factor receptor; assay: Binding affinity to wild-type human EGFR (669 to 1011 residues) expressed in bacterial system preincubated for 1 hr followed by 30 fold dilution measured after 5 hrs; type: ADME
Summary of the method: (§1)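 Competition binding against an immobilized active-site-directed ligand; Kd read out. Compound and kinase combined and equilibrated 1 h, then diluted 30-fold in reaction buffer and equilibrated a further 5 h (study arm B).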

[7] = molecular target: T2, Epidermal growth factor receptor; assay: Binding affinity to human EGFR L858R mutant (669 to 1011 residues) expressed in bacterial system incubated for 1 hr
Summary of the method: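 Competition binding: compound's ability to displace an immobilized, active-site-directed ligand from the kinase, reported as Kd. Compound and kinase were combined and equilibrated 1 h without dilution before read-out.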

[8] = molecular target: T3, Epidermal growth factor receptor; assay: Binding affinity to human EGFR L858R/T790M double mutant (669 to 1011 residues) expressed in mammalian system preincubated for 1 hr followed by 30 fold dilution measured after 5 hrs; summary of the method: as §1
[9] = species on record: Homo sapiens; assay: (§2) Inhibition of recombinant human N-terminally GST-His6 tagged EGFR 746-750 deletion mutant (M672 to A1210 residues) C-terminal fragment harboring 3C cleavage site expressed in Baculovirus infected Sf9 cells assessed as residual activity at 1 uM in presence of [33-gamma]-ATP after 60 mins by scintillation counting method relative to control
[10] = species on record: Homo sapiens; assay: as §2, with “del 752-759” for “746-750 deletion”, “(H672” for “(M672”
[11] = tested on: Epidermal growth factor receptor (Homo sapiens), P00533 [L858R]; assay: as §2, with “L858R” for “746-750 deletion”, “(H672” for “(M672”
[12] = tested on: Epidermal growth factor receptor (Homo sapiens), P00533 [T790M]; assay: as §2, with “T790M” for “746-750 deletion”, “(H672” for “(M672”
[13] = tested on: Epidermal growth factor receptor (Homo sapiens), P00533 [L858R,T790M]; assay: as §2, with “T790M/L858R double” for “746-750 deletion”, “(H672” for “(M672”
[14] = molecular target: EGFR (wild-type) (Homo sapiens, UniProt P00533); assay: as §2, with “recombinant wild-type” for “recombinant”, “(H672” for “746-750 deletion mutant (M672”; conditions: read-out: Activity
[15] = molecular target: Receptor tyrosine-protein kinase erbB-4 (Homo sapiens) (UniProt Q15303); assay: as §2, with “ERBB4 (R676” for “EGFR 746-750 deletion mutant (M672”, “V1307” for “A1210”, “thrombin” for “3C”
[16] = molecular target: Cytoplasmic tyrosine-protein kinase BMX (Homo sapiens) (UniProt P51813); assay: Inhibition of BMX (unknown origin) assessed as residual activity at 1 uM in presence of [33-gamma]-ATP after 60 mins by scintillation counting method relative to control
[17] = molecular target: Tyrosine-protein kinase BTK (Homo sapiens) (UniProt Q06187); assay: Inhibition of recombinant full-length human N-terminally GST-HIS6 tagged BTK (M1 to S659 residues) harboring 3C-cleavage site expressed in Baculovirus infected Sf9 cells assessed as residual activity at 1 uM in presence of [33-gamma]-ATP after 60 mins by scintillation counting method relative to control
[18] = molecular target: Casein kinase I isoform delta (Homo sapiens) (UniProt P48730); assay: Inhibition of CK1 delta (unknown origin) assessed as residual activity at 1 uM in presence of [33-gamma]-ATP after 60 mins by scintillation counting method relative to control
[19] = molecular target: Mitogen-activated protein kinase 9 (Homo sapiens) (UniProt P45984); assay: Inhibition of recombinant full-length human JNK2 (M1 to Y424 residues) expressed in Escherichia coli assessed as residual activity at 1 uM in presence of [33-gamma]-ATP after 60 mins by scintillation counting method relative to control
[20] = molecular target: Mitogen-activated protein kinase kinase kinase kinase 4 (Homo sapiens) (UniProt O95819); assay: Inhibition of recombinant human N-terminally GST-His6 tagged MAP4K4 (A7 to W1320 residues) harboring 3C-cleavage site expressed in Baculovirus infected Sf9 cells assessed as residual activity at 1 uM in presence of [33-gamma]-ATP after 60 mins by scintillation counting method relative to control
[21] = molecular target: MAP kinase-activated protein kinase 2 (Homo sapiens) (UniProt P49137); assay: Inhibition of recombinant full-length human MAPKAPK2 (M1 to L370 residues) expressed in Baculovirus infected Sf9 cells assessed as residual activity at 1 uM in presence of [33-gamma]-ATP after 60 mins by scintillation counting method relative to control
[22] = molecular target: Serine/threonine-protein kinase 26 (Homo sapiens) (UniProt Q9P289); assay: Inhibition of recombinant full-length human MST4 (M1 to P416 residues) harboring thrombin cleavage site expressed in Baculovirus infected Sf9 cells assessed as residual activity at 1 uM in presence of [33-gamma]-ATP after 60 mins by scintillation counting method relative to control
[23] = molecular target: Tyrosine-protein kinase TXK (Homo sapiens) (UniProt P42681); assay: Inhibition of TXK (unknown origin) assessed as residual activity at 1 uM in presence of [33-gamma]-ATP after 60 mins by scintillation counting method relative to control
[24] = tested on: Epidermal growth factor receptor (Homo sapiens), P00533 [L858R]; assay: Ratio of Kd for human EGFR L858R mutant (669 to 1011 residues) after 1 hr to Kd for human EGFR L858R mutant (669 to 1011 residues) after 6 hrs
Summary of the method: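 Kd from competition with an immobilized active-site-directed ligand […]. Ratio compares 1 h compound–kinase equilibration against an arm with 6 h overall equilibration.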

Casein kinase I isoform delta (Homo sapiens), sequence (P48730 whole entry, looked up, the tested form may be a part, canonical isoform): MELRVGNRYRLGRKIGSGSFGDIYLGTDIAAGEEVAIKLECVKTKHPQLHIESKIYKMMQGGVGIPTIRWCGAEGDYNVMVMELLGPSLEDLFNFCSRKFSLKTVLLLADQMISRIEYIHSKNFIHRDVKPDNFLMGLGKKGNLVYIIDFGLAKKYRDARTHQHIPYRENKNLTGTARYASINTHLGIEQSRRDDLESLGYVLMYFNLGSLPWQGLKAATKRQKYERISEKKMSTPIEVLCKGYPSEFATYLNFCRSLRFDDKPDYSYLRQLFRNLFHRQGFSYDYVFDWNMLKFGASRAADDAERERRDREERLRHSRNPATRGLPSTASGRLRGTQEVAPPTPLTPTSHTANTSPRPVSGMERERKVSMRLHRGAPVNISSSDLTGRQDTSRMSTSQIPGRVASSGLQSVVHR
Mitogen-activated protein kinase 9 (Homo sapiens), sequence (P45984 whole entry, looked up, the tested form may be a part): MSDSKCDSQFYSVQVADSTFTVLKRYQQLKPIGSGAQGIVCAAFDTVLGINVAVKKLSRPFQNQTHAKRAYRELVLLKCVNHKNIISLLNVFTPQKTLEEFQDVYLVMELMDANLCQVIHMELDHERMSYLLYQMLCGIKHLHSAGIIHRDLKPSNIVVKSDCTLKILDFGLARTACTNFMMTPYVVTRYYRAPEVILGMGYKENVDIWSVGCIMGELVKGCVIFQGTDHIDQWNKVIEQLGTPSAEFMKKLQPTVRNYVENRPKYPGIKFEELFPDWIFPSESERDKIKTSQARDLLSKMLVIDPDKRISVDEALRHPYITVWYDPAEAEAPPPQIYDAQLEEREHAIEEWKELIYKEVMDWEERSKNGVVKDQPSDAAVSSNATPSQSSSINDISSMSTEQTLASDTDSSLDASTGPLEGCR
Serine/threonine-protein kinase 26 (Homo sapiens), sequence (Q9P289 2-416 limits assumed): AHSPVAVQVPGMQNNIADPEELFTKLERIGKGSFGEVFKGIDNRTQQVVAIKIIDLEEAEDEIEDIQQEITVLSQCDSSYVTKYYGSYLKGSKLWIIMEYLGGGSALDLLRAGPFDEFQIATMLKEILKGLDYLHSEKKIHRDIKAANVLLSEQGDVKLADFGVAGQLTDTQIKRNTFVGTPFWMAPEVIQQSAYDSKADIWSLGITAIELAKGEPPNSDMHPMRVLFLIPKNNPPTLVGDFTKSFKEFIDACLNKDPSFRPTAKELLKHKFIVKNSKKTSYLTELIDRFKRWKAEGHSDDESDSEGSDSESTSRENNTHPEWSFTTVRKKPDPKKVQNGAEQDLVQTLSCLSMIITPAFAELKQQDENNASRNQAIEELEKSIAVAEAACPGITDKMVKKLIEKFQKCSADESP
Tyrosine-protein kinase TXK (Homo sapiens), sequence (P42681 whole entry, the tested form may be a part): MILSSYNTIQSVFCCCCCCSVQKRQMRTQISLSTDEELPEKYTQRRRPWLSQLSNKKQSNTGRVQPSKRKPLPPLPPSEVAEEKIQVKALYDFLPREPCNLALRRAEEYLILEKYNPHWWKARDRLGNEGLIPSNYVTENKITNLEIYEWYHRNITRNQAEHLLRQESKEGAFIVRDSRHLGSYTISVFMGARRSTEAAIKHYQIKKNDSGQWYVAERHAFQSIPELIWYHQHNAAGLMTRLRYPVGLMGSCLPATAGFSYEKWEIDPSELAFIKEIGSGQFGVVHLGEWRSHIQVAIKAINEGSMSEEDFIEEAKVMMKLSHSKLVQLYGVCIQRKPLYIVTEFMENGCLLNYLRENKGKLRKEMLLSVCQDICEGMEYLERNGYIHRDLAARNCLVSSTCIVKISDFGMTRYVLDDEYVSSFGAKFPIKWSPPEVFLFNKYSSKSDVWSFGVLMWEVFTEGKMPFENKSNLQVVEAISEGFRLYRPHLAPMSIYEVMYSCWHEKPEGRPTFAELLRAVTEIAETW
Mitogen-activated protein kinase kinase kinase kinase 4 (Homo sapiens), sequence (O95819 2-1239 limits assumed): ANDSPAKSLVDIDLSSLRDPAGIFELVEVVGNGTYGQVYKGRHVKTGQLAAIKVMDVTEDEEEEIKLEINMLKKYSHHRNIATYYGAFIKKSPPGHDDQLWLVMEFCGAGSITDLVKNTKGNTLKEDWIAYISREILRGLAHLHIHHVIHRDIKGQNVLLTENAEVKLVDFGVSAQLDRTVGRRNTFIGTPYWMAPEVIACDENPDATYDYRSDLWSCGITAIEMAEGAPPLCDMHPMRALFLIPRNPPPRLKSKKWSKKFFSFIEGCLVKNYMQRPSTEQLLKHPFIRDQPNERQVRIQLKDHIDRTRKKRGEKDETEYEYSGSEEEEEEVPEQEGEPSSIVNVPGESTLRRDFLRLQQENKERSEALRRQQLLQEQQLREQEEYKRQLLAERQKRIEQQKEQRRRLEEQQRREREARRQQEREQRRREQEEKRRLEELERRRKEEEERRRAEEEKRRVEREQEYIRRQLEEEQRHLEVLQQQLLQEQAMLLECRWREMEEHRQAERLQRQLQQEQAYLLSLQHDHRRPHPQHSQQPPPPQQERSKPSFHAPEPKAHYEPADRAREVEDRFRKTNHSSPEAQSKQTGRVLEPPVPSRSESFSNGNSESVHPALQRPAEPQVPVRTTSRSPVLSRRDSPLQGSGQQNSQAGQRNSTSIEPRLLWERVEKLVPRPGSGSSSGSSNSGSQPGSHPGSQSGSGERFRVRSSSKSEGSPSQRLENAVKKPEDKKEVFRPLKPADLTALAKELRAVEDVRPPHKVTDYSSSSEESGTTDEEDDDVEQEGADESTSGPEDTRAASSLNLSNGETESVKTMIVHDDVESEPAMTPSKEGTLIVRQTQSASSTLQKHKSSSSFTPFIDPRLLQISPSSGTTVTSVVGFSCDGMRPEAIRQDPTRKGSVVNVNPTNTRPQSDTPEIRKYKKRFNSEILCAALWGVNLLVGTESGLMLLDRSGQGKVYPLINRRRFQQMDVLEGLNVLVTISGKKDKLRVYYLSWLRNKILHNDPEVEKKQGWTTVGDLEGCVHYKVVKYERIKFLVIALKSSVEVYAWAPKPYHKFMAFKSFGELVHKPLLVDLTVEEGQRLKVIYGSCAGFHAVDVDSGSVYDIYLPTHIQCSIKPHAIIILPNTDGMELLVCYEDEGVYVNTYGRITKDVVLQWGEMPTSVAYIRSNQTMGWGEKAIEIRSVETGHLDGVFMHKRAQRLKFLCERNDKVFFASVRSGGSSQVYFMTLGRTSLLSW
MAP kinase-activated protein kinase 2 (Homo sapiens), sequence (P49137 whole entry, looked up, the tested form may be a part): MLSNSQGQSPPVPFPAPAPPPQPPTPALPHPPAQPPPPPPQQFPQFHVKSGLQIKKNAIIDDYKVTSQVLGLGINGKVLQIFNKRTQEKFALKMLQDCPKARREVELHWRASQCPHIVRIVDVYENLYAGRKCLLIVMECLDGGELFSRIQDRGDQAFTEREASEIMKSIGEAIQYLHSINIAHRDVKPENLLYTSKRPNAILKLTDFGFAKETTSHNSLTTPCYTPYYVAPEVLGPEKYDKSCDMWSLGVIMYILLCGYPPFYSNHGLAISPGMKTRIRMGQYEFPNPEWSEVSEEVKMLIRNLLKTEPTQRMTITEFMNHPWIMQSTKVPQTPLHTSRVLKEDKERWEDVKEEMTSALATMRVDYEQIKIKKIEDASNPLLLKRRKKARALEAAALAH
Tyrosine-protein kinase BTK (Homo sapiens), sequence (Q06187 whole entry, the tested form may be a part, canonical isoform): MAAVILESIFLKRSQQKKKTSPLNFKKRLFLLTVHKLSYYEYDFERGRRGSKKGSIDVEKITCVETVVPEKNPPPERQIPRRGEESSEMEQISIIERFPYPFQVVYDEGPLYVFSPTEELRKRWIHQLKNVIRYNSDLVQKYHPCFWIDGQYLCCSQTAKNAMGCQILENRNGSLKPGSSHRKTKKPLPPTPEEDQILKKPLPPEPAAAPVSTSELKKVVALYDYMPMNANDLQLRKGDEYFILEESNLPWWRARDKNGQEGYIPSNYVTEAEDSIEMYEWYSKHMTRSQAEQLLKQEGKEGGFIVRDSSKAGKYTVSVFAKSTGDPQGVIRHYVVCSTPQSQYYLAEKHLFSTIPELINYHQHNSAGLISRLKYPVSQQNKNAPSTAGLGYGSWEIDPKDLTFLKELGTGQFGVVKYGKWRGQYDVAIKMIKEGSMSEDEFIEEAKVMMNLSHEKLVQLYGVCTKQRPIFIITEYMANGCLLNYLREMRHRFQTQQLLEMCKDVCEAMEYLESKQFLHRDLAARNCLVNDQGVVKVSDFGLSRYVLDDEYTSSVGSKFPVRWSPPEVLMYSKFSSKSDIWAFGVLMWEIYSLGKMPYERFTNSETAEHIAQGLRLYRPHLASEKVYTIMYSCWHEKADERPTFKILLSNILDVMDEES
Cytoplasmic tyrosine-protein kinase BMX (Homo sapiens), sequence (P51813 whole entry, the tested form may be a part): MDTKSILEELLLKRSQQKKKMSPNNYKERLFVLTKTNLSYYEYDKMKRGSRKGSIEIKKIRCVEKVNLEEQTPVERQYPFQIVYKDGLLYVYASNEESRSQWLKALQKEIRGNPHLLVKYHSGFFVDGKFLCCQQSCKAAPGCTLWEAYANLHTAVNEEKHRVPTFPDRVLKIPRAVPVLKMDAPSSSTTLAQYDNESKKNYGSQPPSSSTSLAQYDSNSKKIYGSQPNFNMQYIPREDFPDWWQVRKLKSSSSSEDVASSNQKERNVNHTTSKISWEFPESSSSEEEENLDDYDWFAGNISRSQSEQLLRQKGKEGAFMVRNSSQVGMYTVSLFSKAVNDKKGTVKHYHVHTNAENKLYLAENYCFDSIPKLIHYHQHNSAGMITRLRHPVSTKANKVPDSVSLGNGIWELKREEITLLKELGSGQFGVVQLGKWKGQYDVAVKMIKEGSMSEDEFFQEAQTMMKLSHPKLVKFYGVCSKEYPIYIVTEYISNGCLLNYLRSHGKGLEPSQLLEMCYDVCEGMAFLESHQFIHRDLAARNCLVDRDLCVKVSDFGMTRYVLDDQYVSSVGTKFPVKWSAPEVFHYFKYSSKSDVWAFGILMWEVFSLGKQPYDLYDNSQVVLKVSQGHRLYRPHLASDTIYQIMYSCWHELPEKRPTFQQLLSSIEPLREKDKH

C=CC(=O)Nc1cccc(-c2c[nH]c3nccc(-c4[nH]c(CCCO)nc4-c4ccc(F)cc4)c23)c1
pIC50 [1]: > 9.52
pIC50 [2]: > 9.52
pIC50 [3]: 8.82
remaining at 4 h, 100 µM [4]: 87%
pKd [5]: 8.70
pKd [6]: 8.47
pKd [7]: 9.03
pKd [8]: 7.85
Activity [9]: 3%
Activity [10]: 6%
Activity [11]: 6%
Activity [12]: 12%
Activity [13]: 21%
activity at 1 h, 1 µM [14]: 5%
Activity [15]: 4%
Activity [16]: 17%
Activity [17]: 17%
Activity [18]: 47%
Activity [19]: 37%
Activity [20]: 1%
Activity [21]: 48%
Activity [22]: 47%
Activity [23]: 3%
Ratio [24]: 3 to 5
